Laboratory results published in paper PMC3016465 (Proteins, 2011).
“Also recorded” adds a separate entry of the source.

What was measured:
[1] = Atomic force microscopy of oligomers; type: physicochemical
N2a cells = experiment: MTT cytotoxicity assay; type: cell-based; conditions: oligomeric peptide, one day after addition
AβO = experiment: EPR of position 264 spin-labeled apoE with HDL or VLDL, with or without AβO; type: binding; conditions: for EPR response to AβO in presence of HDL / VLDL: apoE 30 μM, HDL or VLDL 850 mg/dL, oligomeric Aβ(1-40) 100 μM, one hour at 37 °C; for EPR response to HDL / VLDL without AβO: apoE spin-labeled at 264, HDL or VLDL, Supplemental Figure S2
Procedure, shortened: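 Human apoE isoforms (Cys at 264) expressed in E. coli BL21(DE3)AI, purified from inclusion bodies in 8 M urea, labeled with MTS-SL and refolded into PBS pH 7.4. HDL or VLDL came from postprandial human plasma by ultracentrifugation. […] Samples were incubated, then run as X-band EPR (loop-gap resonator, sealed quartz capillary), with vehicle controls.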

Aβ^(26TOAC) = experiment: EPR of Aβ^; type: binding; conditions: apoE 30 μM; 40 μM Aβ (1 part Aβ^(26TOAC) to 3 parts native Aβ(1-40)), scanned immediately after introduction into aqueous buffer
Aβ = conditions: cited from earlier work
[2] = Circular dichroism of spin-labeled apoE; type: physicochemical; conditions: spin-labeled W264C apoE4 vs wt apoE4; Supplementary Material
[3] = system: neuronal death / neurite outgrowth; conditions: independent of Aβ; ref [15]; cited from earlier work
Aβ fibrils = conditions: in vitro; ref [19]; cited from earlier work
VLDL and HDL = conditions: ref [10]; cited from earlier work

For AβO: soluble Aβ oligomer, the “time to formation of fibrillar aggregates after spotting” value ([1]; AFM, AβO 50 μM, on mica surface) was no more than 1 min, the “average volume of initial AβO species” value ([1]; AFM, set of 11, assuming simple spherical particle) was 203 ± 26 nm^3 and the “upper limit of oligomer size” value ([1]; efficient packing of the peptide in the particle is unlikely) was ≤ 30 -mer. For the same substance, the “protein mass of AβO particle” value ([1]; estimated from AFM volume, if packed similar to a globular protein) was ~ 160 kD.
In the case of “Aβ(1-40): native Aβ(1-40) peptide (Bachem Cat # 1194.0001)”, the cell death (N2a cells) is reported as 60-75%.
In the case of “E3-like protein: apoE3-like protein: R112->S mutation in the apoE4-W264C template”, the “EPR response to AβO in presence of HDL / VLDL” value (AβO) is reported as “the influence of AβO on the E3-like protein is clearly greater in the presence of HDL”, the “EPR response to HDL / VLDL without AβO” value (AβO) is reported as “becomes more ordered; where the spectra of spin-labeled 264 are similarly broadened by HDL and VLDL” and the “effect of apoE on the Aβ^(26TOAC) EPR spectrum” value (Aβ^(26TOAC)) is reported as “Only the E3-like protein induces a broadening of the Aβ^(26TOAC) spectra”. For the same substance, the “propensity to form SDS-resistant complex with Aβ” value (Aβ; E3-like mutant (Cys112→Ser) relative to apoE4, ref [29]) was “higher (relative to apoE4) propensity to form an SDS-resistant complex with Aβ”.
In the case of “apoE4: h_apoE4 protein containing the W264->Cys (apoE4-W264C) substitution”, the “EPR response to AβO in presence of HDL / VLDL” value (AβO) is reported as “slightly stronger binding effect of apoE4 to AβO in the presence of VLDL than HDL”, the “EPR response to HDL / VLDL without AβO” value (AβO) is reported as “shows little change with HDL, and a slight increase in amplitude with VLDL” and the “effect of apoE on the Aβ^(26TOAC) EPR spectrum” value (Aβ^(26TOAC)) is reported as “produces a spectrum that is identical to TOAC-labeled sample added to PBS alone; also recorded: had no significant effect on the Aβ^(26TOAC) spectrum”. The “CD analysis of spin-labeled protein” value [2] was “indistinguishable from wt apoE4”, the “neuronal death” value [3] was “induces neuronal death and forms large fibril-like assemblies” and the “association with Aβ, SDS-resistant apoE-Aβ on gels” value (Aβ; in vitro, ref [13]) was “higher apoE4 association in vitro”. For the same substance, the “affinity of lipid-free apoE4 for Aβ vs apoE3” value (Aβ; lipid-free apoE, ref [14],[19]) was “binds Aβ with a higher affinity than apoE3 and promotes fibrillization of Aβ”, the “stimulation of Aβ fibril assembly” value (Aβ fibrils) was “in vitro assembly of Aβ fibrils is stimulated by apoE, and more so by the E4 isoform” and the “lipoprotein preference” value (VLDL and HDL) was “preference of E4 to bind VLDL over HDL”.
